Measurements as given in ChEMBL document CHEMBL3272254, “Inhibition of squalene synthetase by farnesyl pyrophosphate analogues” (J Med Chem, 1977).
The source made the active and inactive calls. The calls are words filed in the database; no cut-off is given here.

What was measured:
[1] = molecular target: T1, Squalene synthase ERG9 (Saccharomyces cerevisiae (strain ATCC 204508 / S288c) (Baker's yeast)) (UniProt P29704); test: Competitive inhibition of Baker's yeast squalene synthetase using [1-3H]farnesyl pyrophosphate as substrate by Lineweaver-Burk graphic analysis
T1 sequence (whole entry): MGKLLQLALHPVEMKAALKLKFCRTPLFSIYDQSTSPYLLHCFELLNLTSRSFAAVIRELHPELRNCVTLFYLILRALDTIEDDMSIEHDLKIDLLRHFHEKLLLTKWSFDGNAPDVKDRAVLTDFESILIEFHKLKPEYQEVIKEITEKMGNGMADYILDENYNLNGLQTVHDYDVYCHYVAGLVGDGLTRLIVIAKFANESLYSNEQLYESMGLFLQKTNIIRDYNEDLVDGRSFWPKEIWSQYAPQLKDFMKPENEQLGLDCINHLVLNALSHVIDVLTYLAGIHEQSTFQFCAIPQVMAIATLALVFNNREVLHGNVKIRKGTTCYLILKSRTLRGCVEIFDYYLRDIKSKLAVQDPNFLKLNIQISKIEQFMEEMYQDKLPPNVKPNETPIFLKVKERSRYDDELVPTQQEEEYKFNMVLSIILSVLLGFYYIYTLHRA
Procedure, shortened: (§1)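 Enzyme: yeast […] from sonicated baker's yeast, high-speed supernatant precipitated at 30–55% ammonium sulfate, dialyzed in 100 mM K phosphate pH 7.0 with 20 mM 2-mercaptoethanol. Assay in 1 ml at 37 °C, started with enzyme (1.34 mg/ml protein): [1-3H]FPP 1–10 µM, 10 mM MgCl2, 1.6 mM NADPH, 50 mM K phosphate pH 7.5. Squalene recovered by minicolumn and scintillation counted. Each point done in at least two independent experiments.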

[2] = molecular target: T1, Squalene synthase ERG9 (Saccharomyces cerevisiae (strain ATCC 204508 / S288c) (Baker's yeast)); test: Inhibition of Baker's yeast squalene synthetase assessed as incorporation of [1-3H]farnesyl pyrophosphate into squalene up to 20 uM after 2 mins by liquid scintillation spectrometer analysis; procedure, shortened: as §1
[3] = molecular target: T1, Squalene synthase ERG9 (Saccharomyces cerevisiae (strain ATCC 204508 / S288c) (Baker's yeast)); test: Inhibition of Baker's yeast squalene synthetase using [1-3H]farnesyl pyrophosphate as substrate at 4 uM preincubated for up to 5 hrs before substrate addition by liquid scintillation spectrometer analysis
[4] = molecular target: T1, Squalene synthase ERG9 (Saccharomyces cerevisiae (strain ATCC 204508 / S288c) (Baker's yeast)); test: Mixed type inhibition of Baker's yeast squalene synthetase using [1-3H]farnesyl pyrophosphate as substrate by Lineweaver-Burk graphic analysis; procedure, shortened: as §1
[5] = molecular target: T1, Squalene synthase ERG9 (Saccharomyces cerevisiae (strain ATCC 204508 / S288c) (Baker's yeast)); test: Inhibition of Baker's yeast squalene synthetase assessed as incorporation of [1-3H]farnesyl pyrophosphate into squalene at 2 to 6 uM after 2 mins by liquid scintillation spectrometer analysis; procedure, shortened: as §1

| inhibition [1] | inhibition [2] | inhibition [3] | inhibition [4] | inhibition [5] | SMILES |
| --- | --- | --- | --- | --- | --- |
| Active | inactive |  |  |  | C/C(=C\COP(=O)(O)OP(=O)(O)O)CCCC(C)CCCC(C)C (stereo not given) |
| Active | inactive |  |  |  | CC(C)CCCC(C)CCCC(C)CCOP(=O)(O)OP(=O)(O)O (stereo not given) |
| Active | inactive |  |  |  | C/C(=C\COP(=O)(O)OP(=O)(O)O)CCCC(C)CCCC(C)CCCC(C)C (mixture of isomers) |
|  |  |  |  | Active | CC(C)=CCC/C(C)=C/CC/C(C)=C/COP(=O)(O)OP(=O)(O)O |
| Active | inactive |  |  | Active | CC(C)=CCC/C(C)=C/COP(=O)(O)OP(=O)(O)O |
| Active | inactive |  |  | Active | CC/C(=C\COP(=O)(O)OP(=O)(O)O)CC/C=C(\C)CCC=C(C)C |

The remaining lines, values behind:

| SMILES | inhibition [1] | inhibition [2] | inhibition [3] | inhibition [4] | inhibition [5] |
| --- | --- | --- | --- | --- | --- |
| CC(C)=CCC/C(C)=C/CC/C(I)=C\COP(=O)(O)OP(=O)(O)O | Active | inactive | Active |  |  |
| CC(C)=CCC/C(C)=C/CCC#CCOP(=O)(O)OP(=O)(O)O |  | inactive | Active | Active |  |
| CC(C)=CCC/C(C)=C/CC/C(C)=C(\C)COP(=O)(O)OP(=O)(O)O |  | inactive |  |  | Active |
| CC(C)=CCC/C(C)=C/CC/C=C(/I)COP(=O)(O)OP(=O)(O)O | Active | inactive | Active |  |  |
| CC(C)=CCC/C(C)=C/CC/C=C/COP(=O)(O)OP(=O)(O)O |  | inactive | Active | Active |  |
| CSC(C/C=C(\C)CCC=C(C)C)/C(C)=C/COP(=O)(O)OP(=O)(O)O (stereo not given) | Active | inactive | Active |  |  |
